Compound activity from PubChem BioAssay.
This is a sample that favours compounds with a hit; in the whole collection about 1.5% have one here.
GSIS activator = primary screen for activators of insulin secretion dependent on glucose, INS-1E cells, GLuc reporter luminescence. INS-1E GLuc reporter insulin secretion, 2-3 h. activation, % at 16.6 µM. 370,000 compounds, 0.61% hits. AID 743287;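 active = lowest replicate activation of at least 40%, so every replicate reaches that level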
RAD52 inh = RAD52 (human) annealing inhibition. inhibition, % at 18.7 µM. P43351. 360,000 compounds, 0.46% hits. recombinant RAD52 DNA annealing, FRET fluorescence;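 active = every replicate showing at least 50% inhibition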
S100A4 MyoIIA = S100A4-myosin IIA interaction inhibition. P26447. S100A4/TAMRA-MyoIIA peptide fluorescence polarization. inhibition, % at 10.7 µM. 360,000 compounds, 0.14% hits;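 active = mean inhibition of at least 70% across replicates, with every replicate also reaching that level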
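Compound dosing: one dose per compound; test system: human S100A4 monomer with TAMRA-labelled myosin IIA peptide; probe or stimulus: TAMRA-labelled myosin IIA heavy-chain peptide probe, 5 nM; medium: HEPES buffer with Ca2+, pH 7.2; schedule: 5 min incubation before reading; benchmarks: neutral control DMSO, positive control TFP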
AF4-AF9 inh = blocks AF4 peptide binding to human AF9; AlphaScreen, biotin-AF4 peptide binding to FLAG-AF9; inhibition, % at 10 µM; 350,000 compounds, 0.47% hits; AID 651704;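 active = every replicate reaching a set inhibition limit, whatever the replicate mean, cut at about 25% in these data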
ERAP1 HTS inh = blocks human ERAP1 aminopeptidase activity | 340,000 compounds, 0.15% hits | recombinant ERAP1, Leu-AMC fluorescence, 60 min | inhibition, % at 10.7 µM;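 active = mean replicate inhibition of at least 30%, or all replicates individually reaching that 30% level; inactive = mean below 30% and not every replicate reaching it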
Target sequence (Q9NZ08 whole entry, looked up): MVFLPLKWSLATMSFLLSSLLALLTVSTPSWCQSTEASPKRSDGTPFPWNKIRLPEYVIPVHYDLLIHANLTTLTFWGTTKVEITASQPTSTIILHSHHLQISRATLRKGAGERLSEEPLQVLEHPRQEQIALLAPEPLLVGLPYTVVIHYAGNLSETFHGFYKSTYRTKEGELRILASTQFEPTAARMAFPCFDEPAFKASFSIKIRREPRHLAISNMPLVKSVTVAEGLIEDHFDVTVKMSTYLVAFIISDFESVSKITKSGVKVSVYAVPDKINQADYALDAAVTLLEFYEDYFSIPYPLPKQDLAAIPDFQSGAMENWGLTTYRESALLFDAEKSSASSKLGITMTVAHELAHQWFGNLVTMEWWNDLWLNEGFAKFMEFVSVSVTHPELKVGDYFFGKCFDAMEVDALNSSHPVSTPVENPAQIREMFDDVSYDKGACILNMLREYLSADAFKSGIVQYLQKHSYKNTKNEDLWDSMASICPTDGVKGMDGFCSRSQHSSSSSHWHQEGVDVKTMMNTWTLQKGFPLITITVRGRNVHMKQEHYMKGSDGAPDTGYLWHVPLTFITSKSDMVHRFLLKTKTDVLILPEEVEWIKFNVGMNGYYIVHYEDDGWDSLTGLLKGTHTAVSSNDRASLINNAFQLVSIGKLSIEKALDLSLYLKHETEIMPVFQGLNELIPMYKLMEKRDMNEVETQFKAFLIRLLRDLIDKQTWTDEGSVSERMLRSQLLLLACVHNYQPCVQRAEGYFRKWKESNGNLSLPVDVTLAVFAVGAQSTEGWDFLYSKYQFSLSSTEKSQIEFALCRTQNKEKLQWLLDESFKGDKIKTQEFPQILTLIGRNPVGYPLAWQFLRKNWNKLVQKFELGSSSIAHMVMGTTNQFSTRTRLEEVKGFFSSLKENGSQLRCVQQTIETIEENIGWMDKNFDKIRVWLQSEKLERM
A number is an active result; . = inactive; ? = inconclusive; / = not tested or not shown; ! = a repeat was not active.

SMILES	GSIS activator	RAD52 inh	S100A4 MyoIIA	AF4-AF9 inh	ERAP1 HTS inh
C[C@H](CO)N1C[C@H](C)[C@H](CN(C)Cc2ccc(C(=O)Nc3ccccc3N)cc2)Oc2ccc(NS(=O)(=O)c3ccc(Cl)cc3)cc2CC1=O	.	.	.	.	.
C[C@H]1CN([C@@H](C)CO)S(=O)(=O)c2ccc(C#CC3CC3)cc2O[C@H]1CN(C)C(=O)Nc1cc(F)ccc1F	.	/	/	/	/
Nc1nc(N)nc(-c2cc(Cl)ccc2Cl)n1	.	.	.	.	.
COc1ccc(NC(=O)N2CCCCN3[C@@H](CO)[C@@H](c4ccc(C5=CCCC5)cc4)[C@@H]3C2)cc1	/	54	.	.	.
O=C1[C@H](Cc2ccc(C(F)(F)F)cc2)CCn2cc(nn2)COC[C@@H]2CCCCN12	.	/	/	/	/
Cc1cc(C)cc(N2CC(c3nc4ccccc4n3C)CC2=O)c1 (stereo not given)	/	.	.	.	102.6
O=C(O)c1ccccc1NS(=O)(=O)c1cccc(-n2sc3ccccc3c2=O)c1	.	.	.	.	99.3
C[N+]1(CC(=O)OCCCC2CCCCC2)CCCC1	.	.	.	.	108
COc1ccc(CN(C)C[C@H]2OCCCC[C@@H](C)Oc3ccc(NS(=O)(=O)c4ccc(Cl)cc4)cc3C(=O)N([C@H](C)CO)C[C@H]2C)cc1	.	55	.	.	.
CC1(C)SC2c3ccccc3C(=O)N2[C@@H]1C(=O)NC1CC1 (stereo not given in full)	42	.	.	.	.
COc1cc(/C=N/NC(=O)C(C)n2nnc3ccccc32)ccc1O (stereo not given)	52.8	/	/	/	/
COc1ccc(S(=O)(=O)N(C)C[C@@H]2Oc3ccc(NC(=O)Nc4ccc5c(c4)OCO5)cc3C(=O)N([C@H](C)CO)C[C@@H]2C)cc1	.	.	.	.	.
C=CCn1c(=NC(=O)c2cc(-c3cccs3)nc3ccccc23)sc2cc(S(N)(=O)=O)ccc21	/	.	.	.	.
Cc1cc(N2CCN(C)CC2)nc2ccc(NC(=S)NCCN3CCc4ccccc4C3)cc12	.	80.6	.	?	/
COc1ccc(COCC23N=C4SCC(=O)N4[C@H](c4ccccc4O2)[C@H]3CO)cc1	/	.	.	.	.
O=C(c1cccc(S(=O)(=O)NCc2ccccc2)c1)N1CCN(c2ccc(F)cc2)CC1	.	.	.	25.7	.
CC1=CC(C)(C)N2C(=O)C(=O)c3cc(OC(=O)c4ccco4)cc1c32	.	.	.	31	.
COc1cc(CNc2ccc3[nH]c(=O)[nH]c3c2)ccc1OCc1c(F)cccc1Cl	.	.	.	.	.
CCOC(=O)C1CCN(C(=S)NC2CC3C=CC2C3)CC1 (stereo not given)	.	.	.	32	.
O=S(=O)(NCC1CCCO1)c1ccc(Cl)nc1 (stereo not given)	44	.	.	.	.
COc1ccc(S(=O)(=O)Nc2ccc3c(c2)C(=O)N([C@H](C)CO)C[C@H](C)[C@H](CN(C)C(=O)Nc2ccccc2)OCCCC[C@H](C)O3)cc1	.	.	108	.	.
CCOc1ccccc1NC(=O)C(Sc1nnc2ccccn12)c1ccccc1 (stereo not given)	.	.	.	.	.
C[C@@H]1CN(C)C(=O)Cc2cc(N)ccc2O[C@@H]1CN(C)C	.	/	/	/	/
CCC(=O)N1CC2(C1)[C@H](c1ccc(-c3ccc(F)cc3)cc1)[C@H](CO)N2C(=O)CC	.	.	.	.	.
C[C@@H]1CCCCO[C@@H](CN(C)S(C)(=O)=O)[C@H](C)CN([C@@H](C)CO)C(=O)c2cc(NC(=O)c3ccccc3)ccc2O1	.	.	.	.	.
SMILES	GSIS activator	RAD52 inh	S100A4 MyoIIA	AF4-AF9 inh	ERAP1 HTS inh
CCOC(=O)C1=C(COC(=O)Cc2ccc(Br)cc2)NC(=O)NC1C (stereo not given)	.	.	.	.	.
CN1CCCCN2[C@H](CO)[C@H](c3ccc(/C=C/c4ccccc4)cc3)[C@H]2C1	.	77	.	.	.
C[C@H]1CN([C@@H](C)CO)C(=O)Cc2cc(N(C)C)ccc2O[C@H]1CN(C)Cc1ccccc1	.	.	.	.	.
NC(=O)c1ccsc1NC(=O)CSc1ncnc2sccc12	57	.	.	?	.
FC(F)(F)c1cc(CCN2CCNC[C@@H]2c2ccccc2)cc(C(F)(F)F)c1	115	.	.	.	.
CCCC(=O)N1CC2(CN[C@@H](CO)c3c2c2ccc(OC)cc2n3C)C1	.	/	/	.	/
C[C@@H]1CN([C@@H](C)CO)S(=O)(=O)c2ccc(C#CCC3CCCC3)cc2O[C@H]1CN(C)C	.	.	.	.	.
O=C(Nc1cccc(Cl)c1)N1[C@@H]2CNC[C@H]1C2c1ccc(/C=C/c2ccccc2)cc1 (stereo not given in full)	.	60!	.	.	.
COc1cccc(OC)c1C(=O)NNC(=O)c1cccnc1	.	.	.	35	.
O=C(OCCN1CCOCC1)c1ccc2c(c1)OCCO2	/	.	.	/	.
CCOc1cc(C(=O)N(C)CC(=O)Nc2cccc3ccccc23)ccc1OC	57	.	.	.	.
OC(c1ccccc1)(c1ccccc1)C1CCN(CCCOc2ccc(-c3ccc(F)cc3F)cc2)CC1	249.3	.	.	/	.
COc1cccc(CN2[C@H](CO)[C@H](c3ccccc3)C23CN(Cc2ccccc2OC)C3)c1	.	/	/	/	/
COc1ccc(CN(C)C[C@H]2OCCCC[C@@H](C)Oc3ccc(NS(=O)(=O)c4ccc(Cl)cc4)cc3C(=O)N([C@@H](C)CO)C[C@H]2C)cc1	.	55	.	.	.
O=C(/C=C/c1ccc(Br)cc1)c1ccc(NC(=O)c2ccco2)cc1	113.6	/	/	/	/
CN(CCCC(=O)O)c1ccc(N=Nc2ccc([N+](=O)[O-])cc2)cc1	.	.	.	38	.
Cc1cc2cc(CNC(=O)c3ccc(S(=O)(=O)N4CCCC4)cc3)ccc2n1C	.	.	121	.	.
C#CCOCCOCCOCCNc1nc(N2CCN(C(=O)[C@H]([C@@H](C)O)n3cc(CCCCN)nn3)CC2)nc(N2CCN(C(=O)[C@H](CCCCN)n3cc(CCCC)nn3)CC2)n1	.	.	.	.	.
C[C@H](CO)N1C[C@H](C)[C@H](CN(C)C(=O)c2ccccn2)Oc2cc(C3=CCCC3)ccc2S1(=O)=O	.	.	.	.	.
C[C@H](CO)N1C[C@H](C)[C@@H](CN(C)Cc2ccncc2)Oc2c(NC(=O)NC3CCCCC3)cccc2C1=O	.	/	/	/	/
